We go through 13 molecules from ChEMBL document CHEMBL1833926, “Bicyclic heteroaryl inhibitors of stearoyl-CoA desaturase: from systemic to liver-targeting inhibitors” (Bioorg Med Chem Lett, 2011).

Calls of active or inactive are those of the source. The rule behind the calls is not given here.

In data set [1] the target is T1, Acyl-CoA 6-desaturase (Homo sapiens) (UniProt O95864).
T1 sequence (whole entry): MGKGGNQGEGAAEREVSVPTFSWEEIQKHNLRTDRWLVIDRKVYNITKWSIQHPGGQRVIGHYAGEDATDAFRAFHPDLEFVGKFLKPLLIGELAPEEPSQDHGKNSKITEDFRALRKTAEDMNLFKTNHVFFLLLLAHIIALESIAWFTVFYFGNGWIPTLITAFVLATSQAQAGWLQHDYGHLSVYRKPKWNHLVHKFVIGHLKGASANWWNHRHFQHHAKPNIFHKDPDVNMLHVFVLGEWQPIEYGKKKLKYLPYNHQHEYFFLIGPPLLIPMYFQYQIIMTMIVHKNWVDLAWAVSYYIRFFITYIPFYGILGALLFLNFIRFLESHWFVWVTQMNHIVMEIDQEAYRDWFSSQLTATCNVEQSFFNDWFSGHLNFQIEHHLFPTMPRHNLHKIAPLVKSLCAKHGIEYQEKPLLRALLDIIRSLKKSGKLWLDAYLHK
Kind of data set: Inhibition of delta-6 desaturase.

Another data set concerns the target T2, Stearoyl-CoA desaturase (Homo sapiens, UniProt O00767).
T2 sequence (O00767 whole entry): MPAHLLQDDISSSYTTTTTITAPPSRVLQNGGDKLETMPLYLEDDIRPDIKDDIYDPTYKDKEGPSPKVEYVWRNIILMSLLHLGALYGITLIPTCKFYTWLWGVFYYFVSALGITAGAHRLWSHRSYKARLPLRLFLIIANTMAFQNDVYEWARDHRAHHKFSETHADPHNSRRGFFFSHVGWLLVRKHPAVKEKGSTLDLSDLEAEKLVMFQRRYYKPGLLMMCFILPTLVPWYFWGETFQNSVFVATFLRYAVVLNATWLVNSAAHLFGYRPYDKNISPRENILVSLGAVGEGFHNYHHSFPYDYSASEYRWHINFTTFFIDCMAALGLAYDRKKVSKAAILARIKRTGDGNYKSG
Kind of data set: Inhibition of SCD1 in human HepG2 cells. The data set is classed as cell-based.

In data set [2] the target is T3, Acyl-CoA desaturase 1 (Rattus norvegicus, UniProt P07308).
T3 sequence (P07308 whole entry): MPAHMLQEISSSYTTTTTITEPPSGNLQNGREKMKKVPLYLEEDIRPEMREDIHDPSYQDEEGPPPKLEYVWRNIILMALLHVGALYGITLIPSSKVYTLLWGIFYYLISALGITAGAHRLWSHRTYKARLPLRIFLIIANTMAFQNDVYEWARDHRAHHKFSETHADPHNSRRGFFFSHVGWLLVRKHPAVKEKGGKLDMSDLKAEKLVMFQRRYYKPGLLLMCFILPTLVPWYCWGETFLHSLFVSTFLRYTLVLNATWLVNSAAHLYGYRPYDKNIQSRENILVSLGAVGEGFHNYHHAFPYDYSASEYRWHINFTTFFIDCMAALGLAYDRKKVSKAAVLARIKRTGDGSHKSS
The data set is described as follows: Inhibition of rat SCD1 in rat liver microsome.

Data set [3] has as its target Acyl-CoA (8-3)-desaturase (Homo sapiens) (UniProt O60427). Kind of data set: Inhibition of delta-5 desaturase.
Data set [4] in a line: AUC (0 to 24 hrs) in C57BL/6 mouse at 10 mg/kg, po. It counts as ADME, organism-based, C57BL6. On the set-up: time < 24 hr, dose 10 mg/kg, route oral. The note with it: whole blood. An outline of the steps: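 Oral gavage, 10 mg/kg in 0.5% methocel, to C57BL6 mice; whole blood exposure measured over 0–24 h as AUC.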
Data set [5] can be described thus: Ratio of drug uptake in liver to skin in C57BL/6 mouse liver at 10 mg/kg, po after 6 hrs. The data set is classed as ADME, organism-based, C57BL6. Details: dose 10 mg/kg, route oral. The note with it: in vivo. An outline of the steps: (§1)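 Single oral dose of 10 mg/kg in 0.5% methocel given to C57BL6 mice on normal chow. Drug levels measured 6 h post-dose in liver, white adipose, skin and Harderian glands. Liver/tissue fold selectivity taken from these levels.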

Data set [6] is described as follows: Drug uptake in C57BL/6 mouse adipose tissue at 10 mg/kg, po after 6 hrs. The conditions noted are these: in vivo. On the set-up: dose 10 mg/kg, route oral. It counts as ADME, organism-based, C57BL6. An outline of the steps:
as §1

The nature of data set [7]: Ratio of drug uptake in liver to harderian glands in C57BL/6 mouse at 10 mg/kg, po after 6 hrs. It counts as ADME, organism-based, C57BL6. The conditions noted are these: in vivo. Details: dose 10 mg/kg, route oral. In outline: as §1
Data set [8] in a line: Drug uptake in C57BL/6 mouse liver at 10 mg/kg, po after 6 hrs. It counts as ADME, organism-based, C57BL6. On the set-up: dose 10 mg/kg, route oral. The note with it: read-out: Drug uptake. An outline of the steps:
as §1

Data set [9] is described as follows: Ratio of drug uptake in liver to adipose tissue in C57BL/6 mouse at 10 mg/kg, po after 6 hrs. It counts as ADME, organism-based, C57BL6. On the set-up: dose 10 mg/kg, route oral. The note with it: in vivo. In outline:
as §1

In data set [10] the test system is HepG2. The data set is described as follows: Ratio of IC50 for SCD1 in human HepG2 cells to IC50 for SCD1 in rat Hep cells. It counts as cell-based. In outline: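 Fold shift computed as hHepG2 whole-cell IC50 over rat hepatocyte IC50.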
The nature of data set [11]: Drug uptake in C57BL/6 mouse liver at 60 mg/kg, po after 3 hrs. The data set is classed as ADME, organism-based, C57BL6. On the set-up: dose 60 mg/kg, route oral. The conditions noted are these: read-out: Drug uptake. An outline of the steps: (§2)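 Drug levels in liver and plasma measured in the mouse liver PD study. C57BL6 mice on a high carbohydrate diet received an oral dose in 0.5% methocel. Samples were taken 3 h post-dose, with livers harvested 2 h after iv [1-14C]-stearic acid tracer.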

Data set [12] in a line: Plasma concentration in C57BL/6 mouse at 60 mg/kg, po after 3 hrs. It counts as ADME, organism-based, C57BL6. On the set-up: dose 60 mg/kg, route oral. In outline: as §2
The nature of data set [13]: Apparent permeability across pig LLC-PK1 cells. It counts as ADME, cell-based, Sus scrofa.
The target in data set [14] is T3, Acyl-CoA desaturase 1. Kind of data set: Inhibition of SCD1 in rat Hep cells. The data set is classed as cell-based. In outline: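 Whole-cell SCD1 inhibition measured in rat hepatocytes, which express OATP transporters, in the presence of 10% fetal bovine serum; IC50 determined.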
A further data set relates to Mus musculus. The data set is described as follows: Inhibition of SCD1 activity in high carbohydrate diet fed C57BL/6 mouse assessed as reduction in conversion of [1-14C]stearic acid to [1-14C]oleic acid at 60 mg/kg, po after 3 hrs. The data set is classed as functional, organism-based. Details: dose 60 mg/kg. The note with it: C57BL6. An outline of the steps: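 Mouse liver PD assay in C57BL6 mice on a high carbohydrate diet, n = 5/group. Compound given orally in 0.5% methocel. At 1 h, [1-14C]-stearic acid in 60% aqueous PEG 200 given iv. Livers harvested 2 h after tracer. Lipids hydrolyzed; SCD1 activity index = 14C-oleic/14C-stearic acid ratio.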

Data set [15] deals with HepG2. The data set is described as follows: Ratio of IC50 for SCD1 in human HepG2 cells to IC50 for rat SCD1. The data set is classed as cell-based. An outline of the steps: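 Fold shift computed as hHepG2 whole-cell IC50 over the SCD1-induced rat liver microsomal enzyme IC50.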

Chain of Acyl-CoA (8-3)-desaturase (Homo sapiens) (O60427 whole entry, looked up): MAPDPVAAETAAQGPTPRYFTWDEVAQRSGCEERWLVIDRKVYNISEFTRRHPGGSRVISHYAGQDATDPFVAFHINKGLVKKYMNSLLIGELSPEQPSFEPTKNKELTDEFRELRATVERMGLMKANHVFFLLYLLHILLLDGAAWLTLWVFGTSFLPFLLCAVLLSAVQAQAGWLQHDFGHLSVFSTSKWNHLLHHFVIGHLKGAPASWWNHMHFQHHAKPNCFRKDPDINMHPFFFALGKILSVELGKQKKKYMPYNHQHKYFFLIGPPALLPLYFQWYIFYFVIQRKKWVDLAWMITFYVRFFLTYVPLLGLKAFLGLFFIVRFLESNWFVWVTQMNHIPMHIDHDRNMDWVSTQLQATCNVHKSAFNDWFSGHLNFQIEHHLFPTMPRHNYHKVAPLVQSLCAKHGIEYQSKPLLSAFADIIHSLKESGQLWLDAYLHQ

For the molecule `Fc1ccc(Br)c(OC2CCN(c3nc4ccccc4s3)CC2)c1`, the inhibition entry in data set [1] and in data set [3] was “inactive” in each case. In addition, the 50% inhibitory concentration (IC50) (commonly the concentration at which inhibition is half-maximal) came out at 10600 nM on Stearoyl-CoA desaturase and 477 nM against Acyl-CoA desaturase 1 [2].
On to `Cc1nc2nc(N3CCC(Oc4ccccc4C(F)(F)F)CC3)sc2c(=O)[nH]1`, for which the inhibition entry in [1] and in [3] was “inactive” each time. For the same molecule, the exposure AUC(0-t) (usually exposure summed from dosing to a finite time, without extrapolation to infinity) at 24 h in data set [4] came to 30 µM·h. For the same molecule, the Ratio in data set [5] was determined as 7; in data set [7], 1.1. Moreover, in data set [6], the Drug uptake entry is reported as “Not Active”. Further, the figures for the 50% inhibitory concentration (IC50) on Stearoyl-CoA desaturase and on Acyl-CoA desaturase 1 [2] were 59 nM and 8 nM, respectively. In data set [8], the concentration at 6 h amounted to 21.8 µM.
Turning to `Nc1ncnc2nc(N3CCC(Oc4ccccc4C(F)(F)F)CC3)sc12`, the inhibition result in data set [1] and in data set [3] was “inactive” in each case. Further, it took 56 nM to reach half-maximal inhibition against Acyl-CoA desaturase 1 [2] (IC50).
`O=c1[nH]cnc2nc(N3CCC(Oc4ccccc4C(F)(F)F)CC3)sc12`: the inhibition result in data set [1] and in [3] was “inactive” throughout. Moreover, the IC50 at Stearoyl-CoA desaturase was 29 nM; against Acyl-CoA desaturase 1 [2] it was 7 nM.
As for `Fc1ccc(Br)c(OC2CCN(c3ncc4[nH]cnc4n3)CC2)c1`, the results for the 50% inhibitory concentration (IC50) at Stearoyl-CoA desaturase and against Acyl-CoA desaturase 1 [2] were 47 nM and 3 nM, respectively.
In the case of `FC(F)(F)c1ccccc1OC1CCN(c2nc3ncccc3s2)CC1`, the inhibition entry in data set [1] and in [3] was “inactive” each time. The half-inhibitory concentration (IC50) against Stearoyl-CoA desaturase worked out at 755 nM; against Acyl-CoA desaturase 1 [2] it was 83 nM.
With `Nc1ncnc2[nH]c(N3CCC(Oc4ccccc4C(F)(F)F)CC3)nc12`, the inhibition result in data set [1] and in [3] was “inactive” in each case.
As for `Fc1ccc(Br)c(OC2CCN(c3ncnc4[nH]cnc34)CC2)c1`, the inhibition result in data set [1] and in data set [3] was “inactive” each time.
In the case of `O=c1[nH]c2cnc(N3CCC(Oc4ccccc4C(F)(F)F)CC3)nc2[nH]1`, the Ratio in data set [9] is 3.6; in data set [5], 4.4; in [7], 0.8. Also, the concentration for half-maximal inhibition (IC50) was 319 nM on Stearoyl-CoA desaturase and 38 nM on Acyl-CoA desaturase 1 [2]. In addition, the concentration at 6 h in data set [8] came to 24.7 µM.
For `O=C(O)CCc1nc2nc(N3CCC(Oc4cc(F)ccc4Br)CC3)sc2c(=O)[nH]1`, the Ratio IC50 came out at 145 with HepG2 [10] and 91 with HepG2 [15]. In addition, the values for the Ratio in data set [9] and in [5] were 31 and 22, respectively. For the same molecule, the figures for the concentration at 3 h in data set [11] and in data set [12] were 3.3 µM and 200 nM, respectively. In addition, the IC50 against Stearoyl-CoA desaturase came out at 24300 nM; at Acyl-CoA desaturase 1 [2] it was 266 nM; against Acyl-CoA desaturase 1 [14] it was 168 nM. In addition, in data set [13], the Papp – broadly, the rate of passage across a membrane or cell layer, normalised by area and donor concentration – worked out at 2 ×10⁻⁶ cm/s. The inhibition entry in the data set with Mus musculus is “inactive”.
For the molecule `O=c1[nH]c(CO)nc2nc(N3CCC(Oc4ccccc4C(F)(F)F)CC3)sc12`, the inhibition result in data set [1] and in data set [3] was “inactive” throughout. Besides, the IC50 against Stearoyl-CoA desaturase worked out at 16 nM; on Acyl-CoA desaturase 1 [2], 2 nM.
Take `O=c1[nH]c(N2CCC(Oc3ccccc3C(F)(F)F)CC2)nc2[nH]cnc12`: the inhibition result in data set [1] and in data set [3] was “inactive” throughout. Also, the IC50 worked out at 378 nM against Stearoyl-CoA desaturase and 97 nM against Acyl-CoA desaturase 1 [2].
Regarding `FC(F)(F)c1ccccc1OC1CCN(c2ncc3[nH]cnc3n2)CC1`, the values for the half-inhibitory concentration (IC50) at Stearoyl-CoA desaturase and against Acyl-CoA desaturase 1 [2] were 257 nM and 10 nM, respectively.
